Experiments:
[1] = melting temperature; fluorescence melt of hairpins on a sequencing array, two-state fit, raised by 9.35 °C to match UV melts; details: sodium 0.088 M
How it was run: (§1)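 Hairpins were imaged by Cy3 fluorescence on a sequenced MiSeq flow cell with annealed Cy3 and quencher oligos, in 50 mM Na-HEPES pH 8.0, 25 mM NaCl, in 2.5 °C steps up to 60 °C. Bootstrapped two-state fits of normalised signals gave melting temperature and folding enthalpy. Four replicates were combined by inverse variance, and fitted temperatures were raised by 9.35 °C to match UV melts.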

[2] = folding enthalpy; higher = less favourable; fluorescence melt of hairpins on a sequencing array, two-state fit; details: sodium 0.088 M
How it was run: as §1

| Sequence | Tm [1] [°C] | folding enthalpy [2] [kcal/mol] |
| --- | --- | --- |
| GAGTTTGCGAAAGCACTC (((..(((....)))))) | 34.1 | -15.2 |
| GAGTTTGGAAACAGACTC ((((.((....)).)))) | 41.1 | -28.3 |
| GAGTTTGGAAACGAATTC ((.((.(....).)).)) | 33.5 | -18.4 |
| GATAAACCGAAAGGTATC (((..(((....)))))) | 30 | -13.9 |
| GATAAAGGAAACTTTATC (((((((....))))))) | 44.4 | -31.7 |
| GATAACGAAAGTTGATC ((((((....))).))) | 27.6 | -11.2 |
| GATAACGGAAACGCTATC ((((.((....)).)))) | 34.4 | -29.5 |
| GATAAGGCGAAAGCCATC (((..(((....)))))) | 29.6 | -9.19 |
| GATAATGAAAATTATC ((((((....)))))) | 37.9 | -20.5 |
| GATACACGAAAGTGCATC (((.(((....))).))) | 44.2 | -23.7 |
| GATACCCGAAAGGGATC (((.(((....)))))) | 42.1 | -16.1 |
| GATACCGAAAGGTACATC ((((((....)))..))) | 26.9 | -10.4 |
| GATACCGAAAGGTATC ((((((....)))))) | 62.5 | -38.6 |
| GATACCGAAAGGTCAATC ((((((....)))..))) | 21.7 | -8.3 |
| GATACCGAAAGGTTCATC ((((((....)))..))) | 32 | -12.4 |
| GATACCGGAAACGGTACC (.(((((....))))).) | 38.8 | -13.6 |
| GATACGACGAAAGTCATC (((..(((....)))))) | 24.6 | -10.6 |
| GATACGGGAAACTGTATC (((((.(....).))))) | 43.8 | -37.1 |
| GATACTGGAAACAGTATC (((((((....))))))) | 54.6 | -40.4 |
| GATACTGGAAACGGTATC (((((.(....).))))) | 42.7 | -30.4 |
| GATAGAGGAAACTCTGTC ((.((((....)))).)) | 38 | -32.1 |
| GATAGCGAAAGCTATATC ((((((....)))..))) | 46.6 | -14.3 |
| GATAGCGAAAGCTATC ((((((....)))))) | 61.3 | -33 |
| GATAGCGAAAGCTCAATC ((((((....)))..))) | 21.7 | -10.4 |

| Sequence | Tm [1] [°C] | folding enthalpy [2] [kcal/mol] |
| --- | --- | --- |
| GATAGCGAAAGCTCTATC ((((((....)))..))) | 26.4 | -11.1 |
| GATAGCGAAAGCTTCATC ((((((....)))..))) | 28.3 | -12 |
| GATAGCGGAAACGCTACC (.(((((....))))).) | 40.4 | -12.1 |
| GATAGCGGAAACGCTGTC ((.((((....)))).)) | 52.2 | -25 |
| GATAGGCGAAAGCCCATC (((.(((....))).))) | 37.7 | -13.8 |
| GATAGGCGAAAGCCGATC (((.(((....))).))) | 55.5 | -16.8 |
| GATAGGGCGAAAGCCATC (((..(((....)))))) | 31.2 | -9.11 |
| GATAGGGGAAACCTTATC ((((.((....)).)))) | 33.6 | -25.5 |
| GATAGGGGAAACTCTATC (((((.(....).))))) | 35.7 | -31.2 |
| GATATAGAAATATATC ((((((....)))))) | 31.8 | -15 |
| GATATCCGAAAGGAATC (((.(((....)))))) | 30.2 | -12.9 |
| GATATCGGAAACGATACC (.(((((....))))).) | 33.7 | -17.3 |
| GATATCGGAAACGATGTC ((.((((....)))).)) | 46.7 | -30.7 |
| GATATGCGAAAGCAATC (((.(((....)))))) | 30 | -10.7 |
| GATATGCGAAAGCAGATC (((.(((....))).))) | 53.3 | -30.3 |
| GATATGGGAAACCATATC (((((((....))))))) | 53.3 | -37.5 |
| GATATTACGAAAGTAATC (((..(((....)))))) | 34.7 | -11.6 |
| GATATTGGAAACGATATC (((((.(....).))))) | 36.2 | -33 |
| GATCAAAAGGTTGATC ((((((....)))))) | 36.1 | -23.9 |
| GATCAAAATTTTGATC ((((((....)))))) | 48.3 | -40.1 |
| GATCAAACAATTGATC ((((((....)))))) | 37.1 | -22.6 |
| GATCAAACCTTGATC ((((((...)))))) | 40.9 | -29.1 |
| GATCAAACGCTTGATC ((((((....)))))) | 41.5 | -29.5 |
| GATCAAACTTTTGATC ((((((....)))))) | 45.9 | -27.9 |

| Sequence | Tm [1] [°C] | folding enthalpy [2] [kcal/mol] |
| --- | --- | --- |
| GATCAAAGAATTGATC ((((((....)))))) | 40 | -21.8 |
| GATCAAAGAGTTGATC ((((((....)))))) | 37.2 | -21.3 |
| GATCAAAGCTTTGATC ((((((....)))))) | 50.8 | -57.4 |
| GATCAAAGGTTTGATC ((((((....)))))) | 44.8 | -32.4 |
| GATCAAATAATTGATC ((((((....)))))) | 34.7 | -27.9 |
| GATCAAATATTGATC ((((((...)))))) | 40.2 | -32.8 |
| GATCAAATGGTTGATC ((((((....)))))) | 39.6 | -28.5 |
| GATCAAATTATTGATC ((((((....)))))) | 41.4 | -27.7 |
| GATCAACAGTTGATC ((((((...)))))) | 41.7 | -40.3 |
| GATCAACCGCTTGATC ((((((....)))))) | 44.2 | -34.4 |
| GATCAACCGTTTGATC ((((((....)))))) | 42.8 | -35.2 |
| GATCAACCTTTGATC ((((((...)))))) | 42 | -32.4 |
| GATCAACGAAAGTTTATC (((.(((....))).))) | 32.5 | -28 |
| GATCAACGACTTGATC ((((((....)))))) | 40.7 | -32.3 |
| GATCAACGCATTGATC ((((((....)))))) | 46.2 | -34.6 |
| GATCAACGCTTGATC ((((((...)))))) | 42 | -31.4 |
| GATCAACTACTTGATC ((((((....)))))) | 41.8 | -32.5 |
| GATCAACTATTGATC ((((((...)))))) | 41 | -30.4 |
| GATCAACTCATTGATC ((((((....)))))) | 44.6 | -33.8 |
| GATCAAGAACTTGATC ((((((....)))))) | 49.2 | -38.4 |
| GATCAAGAAGTTGATC ((((((....)))))) | 43.9 | -28.2 |
| GATCAAGACCTTGATC ((((((....)))))) | 50.1 | -40.2 |
| GATCAAGAGCTTGATC ((((((....)))))) | 42.2 | -38.2 |
| GATCAAGATCTTGATC ((((((....)))))) | 49.9 | -47.1 |

| Sequence | Tm [1] [°C] | folding enthalpy [2] [kcal/mol] |
| --- | --- | --- |
| GATCAAGCACTTGATC ((((((....)))))) | 50.4 | -38.4 |
| GATCAAGCGTTGATC ((((((...)))))) | 40.2 | -29.6 |
| GATCAAGCTATTGATC ((((((....)))))) | 50.2 | -40.8 |
| GATCAAGGAAACCTGATC (((((.(....).))))) | 35.6 | -29.1 |
| GATCAAGGAGTTGATC ((((((....)))))) | 45.3 | -29.5 |
| GATCAAGGCATTGATC ((((((....)))))) | 50.5 | -34.5 |
| GATCAAGGCTTGATC ((((((...)))))) | 47.8 | -49.3 |
| GATCAAGGGTTTGATC ((((((....)))))) | 43 | -26.2 |
| GATCAAGTATTTGATC ((((((....)))))) | 50.3 | -37.8 |
| GATCAATGAATTGATC ((((((....)))))) | 46.3 | -34.6 |
| GATCAATGGATTGATC ((((((....)))))) | 45.2 | -28.3 |
| GATCAATGTCTTGATC ((((((....)))))) | 43.5 | -27.9 |
| GATCAATTGATTGATC ((((((....)))))) | 47.2 | -36.5 |
| GATCAATTGGTTGATC ((((((....)))))) | 45.8 | -40.5 |
| GATCAATTGTTGATC ((((((...)))))) | 41.5 | -30.6 |
| GATCAATTTTTGATC ((((((...)))))) | 45.9 | -33.6 |
| GATCACAAAAGTGATC ((((((....)))))) | 54.7 | -36.8 |
| GATCACAACAGTGATC ((((((....)))))) | 58.7 | -41.7 |
| GATCACAACGGTGATC ((((((....)))))) | 56 | -38.7 |
| GATCACACAAGTGATC ((((((....)))))) | 56.2 | -42.4 |
| GATCACACCCGTGATC ((((((....)))))) | 57.8 | -35.2 |
| GATCACACTGTGATC ((((((...)))))) | 55.6 | -41.8 |
